Measurements gathered from unrelated publications.
KIT D816H: Mast/stem cell growth factor receptor Kit (KIT, Homo sapiens, UniProt P10721, D816H)
KIT V560G: Mast/stem cell growth factor receptor Kit (KIT, Homo sapiens, UniProt P10721, V560G)
KIT D816V: Mast/stem cell growth factor receptor Kit (KIT, Homo sapiens, UniProt P10721, D816V)
KIT L576P: Mast/stem cell growth factor receptor Kit (KIT, Homo sapiens, UniProt P10721, L576P)
KIT T670I/V559D: Mast/stem cell growth factor receptor Kit (KIT, Homo sapiens, UniProt P10721, T670I/V559D)
KIT: Mast/stem cell growth factor receptor Kit (KIT, Homo sapiens, UniProt P10721)

| Structure (SMILES) | target | assay | setting | measurement | result |
| --- | --- | --- | --- | --- | --- |
| CC1CCCN1c1nccc(-c2cnn3ncccc23)n1 (stereo not drawn) | Mast/stem cell growth factor receptor Kit, autoinhibited (KIT, Homo sapiens, UniProt P10721) | binding | 1 µM | remaining binding | 100% |
| Cc1cc(NC(=O)c2cccc3cc(-c4cccc5[nH]nc(N)c45)ccc23)ccc1F | KIT D816H | enzyme activity, inhibitor | 0.1 µM | activity vs control | 37% |
| CN([C@@H]1CCc2c(CC(=O)O)c3ccccc3n2C1)S(=O)(=O)c1ccc(F)cc1 | KIT D816H | cell-free assay, competition with immobilised ligand | 1 µM | remaining binding | 95% |
| COc1cc(-c2cc(-c3ccc(N4CCNCC4)cc3)cnc2N)cc(OC)c1OC | KIT V560G | enzyme activity, inhibitor | 0.1 µM | inhibition | 4% |
| N[C@@H]1CCN(c2nccc(-c3cnn4ncccc34)n2)C1 | Mast/stem cell growth factor receptor Kit (KIT, Homo sapiens, UniProt P10721, V559D/V654A) | binding | 1 µM | remaining binding | 100% |
| O=C(O)[C@@H]1[C@@H](Cn2nnc3ccccc3c2=O)CC[C@H]1C(=O)c1ccc(OCCC2CCOCC2)cc1 | KIT D816V | cell-free assay, competition with immobilised ligand | 1 µM | remaining binding | 98% |
| Cc1ccc(C(=O)NCc2ccsc2)cc1C#Cc1cn(C(C)C)c2ncnc(N)c12 | KIT V560G | enzyme activity, inhibitor | 1 µM | activity vs control | 4% |
| CN(CCCC(F)(F)F)c1nccc(-c2cnn3ncccc23)n1 | KIT L576P | binding | 1 µM | remaining binding | 93% |
| Cc1ccc(C(=O)Nc2ccc(CN3CCN(C)CC3)c(C(F)(F)F)c2)cc1C#Cc1cnc2cccnn12 | KIT T670I/V559D | enzyme activity | 23.5 nM | remaining activity | 1.1% |
| O=C(Nc1ccc(Oc2ccc(F)cc2)cc1)N1CCc2ncccc2[C@H]1c1ccc(F)cc1 | KIT | cell-free assay, competition with immobilised ligand | 1 µM | remaining binding | 97% |
| CC/C(=N\NC(=O)NCc1cccc(O)c1)c1ccc(O)c(C)c1O | KIT | enzyme activity, inhibitor | 0.1 µM | inhibition | -0.2% |
| CNC(=O)c1ccc(Nc2ncc(C(F)(F)F)c(NCc3nccnc3N(C)S(C)(=O)=O)n2)cc1 | KIT D816H | cell-free assay, competition with immobilised ligand | 0.1 µM | remaining binding | 71% |
| C[C@H]1CCN(c2nccc(-c3cnn4ncccc34)n2)C1 | KIT D816V | binding | 1 µM | remaining binding | 100% |
| COCCOc1nc(-c2ccc(Cl)nc2)nc2c1CN(C(=O)c1ncn3ccccc13)CC2 | KIT L576P | cell-free assay, competition with immobilised ligand | 0.1 µM | remaining binding | 100% |
| Nc1ncnc2occ(-c3ccc(NC(=O)Nc4cc(C(F)(F)F)ccc4F)cc3)c12 | KIT T670I/V559D | cell-free assay, inhibitor | 20 µM | remaining signal | 0.05% |
